Experimental data as given in ChEMBL document CHEMBL1123074, “Aromatase inhibitors. Synthesis and biological activity of androstenedione derivatives” (J Med Chem, 1985).

Experiments:
Aromatase [1] = target: T1, Aromatase (Homo sapiens, UniProt P11511); test: Percent inhibition of human placental Cytochrome P450 19A1 at 3:1 inhibitor: androstenedione (0.7 uM) ratio
T1 sequence (P11511 whole entry): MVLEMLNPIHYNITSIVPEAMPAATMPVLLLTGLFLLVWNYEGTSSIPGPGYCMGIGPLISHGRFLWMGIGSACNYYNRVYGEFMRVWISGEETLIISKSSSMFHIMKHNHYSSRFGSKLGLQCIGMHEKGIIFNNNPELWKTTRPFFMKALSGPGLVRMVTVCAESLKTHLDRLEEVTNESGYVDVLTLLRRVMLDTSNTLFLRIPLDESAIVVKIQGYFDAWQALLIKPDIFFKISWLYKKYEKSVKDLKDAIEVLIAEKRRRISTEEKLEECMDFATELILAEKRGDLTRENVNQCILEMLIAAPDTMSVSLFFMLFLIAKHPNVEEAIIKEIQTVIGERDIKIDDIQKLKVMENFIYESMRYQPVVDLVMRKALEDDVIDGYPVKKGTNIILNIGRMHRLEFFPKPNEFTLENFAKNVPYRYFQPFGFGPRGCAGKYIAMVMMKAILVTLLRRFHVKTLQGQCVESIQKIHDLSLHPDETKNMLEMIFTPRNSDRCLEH
How it was run: (§1)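 Human term placental microsomes (0.3-0.9 mg protein) incubated with test compound at stated inhibitor:substrate ratio, [4-14C]androstenedione, 0.7 μM androstenedione and NADPH-generating system (NADP, glucose 6-phosphate, glucose-6-phosphate dehydrogenase) in 0.1 M phosphate buffer pH 7.4, 30 min, 37 °C under oxygen. Stopped with [6,7-3H2]estradiol/estrone recovery markers and carriers; estrogens extracted, TLC-purified, quantified versus control.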

Aromatase [2] = target: T1, Aromatase; test: Percent inhibition of human placental Cytochrome P450 19A1 at 1:1 inhibitor: androstenedione (0.7 uM) ratio; how it was run: as §1
Aromatase [3] = target: T1, Aromatase; test: Percent inhibition of human placental Cytochrome P450 19A1 at 6:1 inhibitor: androstenedione (0.7 uM) ratio; how it was run: as §1

Row | SMILES | Inhibition (Aromatase [1]) [%] | Inhibition (Aromatase [2]) [%] | Inhibition (Aromatase [3]) [%]
1 | CC12CCC3C(CCC4=C(OC(=O)CCC(=O)O)C(=O)CCC43C)C1CCC2=O (stereo unspecified) | 70 | – | –
2 | C[C@]12C=CC(=O)C=C1C=C[C@@H]1[C@@H]2CC[C@]2(C)C(=O)CC[C@@H]12 | 83 | 69 | –
3 | CC12CCC3C(CC(=O)C4=CC(=O)CCC43C)C1CCC2=O (stereo unspecified) | 78 | – | –
4 | CC12CCC3C(CCC4=C(Cl)C(=O)CCC43C)C1CCC2=O (stereo unspecified) | 9 | – | 43
5 | C[C@]12CCC(=O)C(O)=C1CC[C@@H]1[C@@H]2CC[C@]2(C)C(=O)CC[C@@H]12 [FORMESTANE] | 91 | 89 | –
6 | CC12CCC3C(C=CC4=C(O)C(=O)CCC43C)C1CCC2=O (stereo unspecified) | 30 | 8 | –
7 | COC1=C2CCC3C4CCC(=O)C4(C)CCC3C2(C)CCC1=O (stereo unspecified) | 7 | – | 28
8 | CC(=O)OC1=C2CCC3C4CCC(=O)C4(C)CCC3C2(C)CCC1=O (stereo unspecified) | 90 | 81 | –
9 | CC12C=CC(=O)C(O)=C1CCC1C2CCC2(C)C(=O)CCC12 (stereo unspecified) | 84 | 66 | –
